Activity calls are given as the source filed them. The calls are words filed in the database; no cut-off is given here.

Our source for the Stability, Activity and inhibition values is ChEMBL document CHEMBL5335784, “Discovery of a novel 1,3,4-oxadiazol-2-one-based NLRP3 inhibitor as a pharmacological agent to mitigate cardiac and metabolic complications in an experimental model of diet-induced metaflammation” (Eur J Med Chem, 2023).

Data set [1] is described as follows: Stability of the compound in saline solution containing 2% DMSO and 5% Cremophor-EL measured at 25 degC for more than 7 days by RP-HPLC analysis. The conditions noted are these: buffer, 168 h; time 7 day. Format: physicochemical. The method, boiled down: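 A 2 mg/mL solution in saline with 2% DMSO and 5% Cremophor-EL was kept at 4 °C or 25 °C for 7 days and analysed daily by RP-HPLC at 226/254 nm.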

Data set [2] relates to Rattus norvegicus. Briefly: Antiinflammatory activity against high fat diet fed-induced metaflammation Wistar rat model assessed as reduction in HFD-induced anthropometric alterations by measuring reduction in body weight gain at 20 mg/kg/day, ip administered for 4 weeks. Format: functional, organism-based. The method, boiled down: (§1)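 Male Wistar rats on high-fat diet (60% kcal fat) or standard diet for 12 weeks; 20 mg/kg/day i.p. or vehicle (saline, 2% DMSO, 5% Cremophor-EL) over the last 28 days. Body weight recorded weekly. After sacrifice, abdominal, epididymal, retroperitoneal and perirenal fat, liver and heart excised and weighed. Cardiac somatic index = heart weight/body weight ×100. n=6–7 per group.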

Data set [3] has as its system Rattus norvegicus. In words: Antiinflammatory activity against high fat diet fed-induced metaflammation Wistar rat model assessed as reduction in HFD-induced anthropometric alterations by measuring reduction in abdominal fat deposition at 20 mg/kg/day, ip administered for 4 weeks. The data set is classed as functional, organism-based. The method, boiled down:
as §1

The test system of data set [4] is Rattus norvegicus. Briefly: Antiinflammatory activity against high fat diet fed-induced metaflammation Wistar rat model assessed as reduction in HFD-induced anthropometric alterations by measuring reduction in perirenal fat deposition at 20 mg/kg/day, ip administered for 4 weeks. The data set is classed as functional, organism-based. In a few lines:
as §1

For data set [5], the system named is Rattus norvegicus. Briefly: Antiinflammatory activity against high fat diet fed-induced metaflammation Wistar rat model assessed as reduction in HFD-induced anthropometric alterations by measuring reduction in heart weight at 20 mg/kg/day, ip administered for 4 weeks. Format: functional, organism-based. The method, boiled down:
as §1

Data set [6] has as its system Rattus norvegicus. In words: Antiinflammatory activity against high fat diet fed-induced metaflammation Wistar rat model assessed as reduction in HFD-induced anthropometric alterations by measuring reduction in cardiac somatic index at 20 mg/kg/day, ip administered for 4 weeks. Format: functional, organism-based. In a few lines:
as §1

Data set [7] concerns Rattus norvegicus. In words: Antiinflammatory activity against high fat diet fed-induced metaflammation Wistar rat model assessed as reduction in HFD-induced metabolic alterations by measuring reduction in total cholesterol level in plasma at 20 mg/kg/day, ip administered for 4 weeks. The data set is classed as functional, organism-based. The method, boiled down:
(§2)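 Rats fed HFD or SD for 12 weeks, dosed 20 mg/kg/day i.p. in saline/2% DMSO/5% Cremophor-EL during the final 28 days. Serum obtained after sacrifice by centrifuging blood at 2000 x g, 10 min, 4 °C. Glucose read by glucometer; total, HDL and LDL cholesterol and triglycerides measured with commercial kits. n=6–7 per group.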

For data set [8], the system named is Rattus norvegicus. In words: Antiinflammatory activity against high fat diet fed-induced metaflammation Wistar rat model assessed as reduction in HFD-induced metabolic alterations by measuring reduction in triglyceride level in plasma at 20 mg/kg/day, ip administered for 4 weeks. The data set is classed as functional, organism-based. The method, boiled down: as §2

In data set [9] the test system is Rattus norvegicus. Briefly: Antiinflammatory activity against high fat diet fed-induced metaflammation Wistar rat model assessed as reduction in HFD-induced metabolic alterations by measuring increase in HDL cholesterol level in plasma at 20 mg/kg/day, ip administered for 4 weeks. Format: functional, organism-based. The method, boiled down: as §2
Data set [10] can be described thus: Effect on glyco-metabolic profile in standard diet fed Wistar rat assessed as effect on total cholesterol level in plasma at 20 mg/kg/day, ip administered for 4 weeks. The data set is classed as toxicity, organism-based. To be noted: in vivo, 672 h. In a few lines: as §2
Data set [11] in a line: Effect on glyco-metabolic profile in standard diet fed Wistar rat assessed as effect on LDL cholesterol level in plasma at 20 mg/kg/day, ip administered for 4 weeks. Format: toxicity, organism-based. The conditions noted are these: in vivo, 672 h. The method, boiled down:
as §2

For data set [12], the system named is Rattus norvegicus. In words: Cardioprotective activity against high fat diet fed-induced metaflammation Wistar rat model assessed as reduction in myocardial damage by measuring reduction in plasma BNP level at 20 mg/kg/day, ip administered for 4 weeks by ELISA. Format: functional, organism-based. In a few lines:
(§3)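 Male Wistar rats on HFD or SD for 12 weeks received 20 mg/kg/day i.p. (saline, 2% DMSO, 5% Cremophor-EL) or vehicle for the last 28 days. Circulating IL-1β, TNF-α, BNP and Gal-3 quantified by ELISA in blood collected after sacrifice. n=6–7 per group.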
(In an ELISA, binding on a coated surface is turned into a signal by an enzyme label.)

Data set [13] deals with Rattus norvegicus. In words: Cardioprotective activity against high fat diet fed-induced metaflammation Wistar rat model assessed as reduction in myocardial damage by measuring reduction in plasma Gal-3level at 20 mg/kg/day, ip administered for 4 weeks by ELISA. Format: functional, organism-based. In a few lines:
as §3

The nature of data set [14]: Effect on developed LVP recovery in high diet fed obese Wistar rat model at 20 mg/kg/day, ip administered for 4 weeks (reference value: 54 +/-6 mmHg). The data set is classed as toxicity, organism-based. To be noted: in vivo, 672 h.
Data set [15] has as its system Rattus norvegicus. Briefly: Inhibition of ischemia/reperfusion-induced NLRP3 inflammasome activation in ischemia/reperfusion-induced myocardial injury and high fat diet fed obese Wistar rat model assessed as decrease in NLRP3 protein expression at 20 mg/kg/day, ip administered for 4 weeks followed by excised heart exposed to global ischemia for 30 mins and reperfusion for 120 mins by immunoblot analysis. The data set is classed as functional, organism-based. The method, boiled down: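 Left ventricles from Langendorff hearts (30 min global ischemia/120 min reperfusion) of HFD or SD rats dosed 20 mg/kg/day i.p. for the final 28 days. Tissue homogenized in RIPA buffer with protease/phosphatase inhibitors. 50 μg protein run on 8% SDS-PAGE and immunoblotted for NLRP3 (1:500), normalized to β-actin by densitometry; n=4 per group.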
For orientation: In western blotting, separated proteins are transferred to a membrane and probed.

Data set [16] concerns Rattus norvegicus. In words: Inhibition of ischemia/reperfusion-induced inflammation in ischemia/reperfusion-induced myocardial injury and standard diet fed Wistar rat model assessed as decrease in cardiac TNF-alpha level at 20 mg/kg/day, ip administered for 4 weeks followed by excised heart exposed to global ischemia for 30 mins and reperfusion for 120 mins by ELISA. The data set is classed as functional, organism-based. The method, boiled down: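 Male Wistar rats on standard or 60% kcal fat diet for 12 weeks; last 28 days i.p. 20 mg/kg/day in saline with 2% DMSO and 5% Cremophor-EL, or vehicle. Hearts perfused by Langendorff with KH buffer at 12 ml/min, 37°C, then 40 min stabilization, 30 min global no-flow ischemia and 120 min reperfusion. Cytokines measured in LV tissue; n=6–7 per group.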

Data set [17] concerns Rattus norvegicus. In words: Inhibition of ischemia/reperfusion-induced oxidative stress in ischemia/reperfusion-induced myocardial injury and high fat diet fed obese Wistar rat model assessed as decrease in cardiac MDA level at 20 mg/kg/day, ip administered for 4 weeks followed by excised heart exposed to global ischemia for 30 mins and reperfusion for 120 mins by TBARS assay. Format: functional, organism-based. The method, boiled down:
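Same rat diet, dosing and Langendorff ischemia/reperfusion protocol. LV homogenized 10% w/v in 0.9% KCl pH 7.4. Homogenate heated at 100 °C for 15 min with TCA and TBA plus butylated hydroxytoluene, centrifuged, and read at […]. MDA expressed as nmol/g heart tissue, compared with sham hearts perfused for 190 min.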

The test system of data set [18] is Rattus norvegicus. In words: Inhibition of ischemia/reperfusion-induced oxidative stress in ischemia/reperfusion-induced myocardial injury and standard diet fed Wistar rat model assessed as increase in cardiac SOD activity at 20 mg/kg/day, ip administered for 4 weeks followed by excised heart exposed to global ischemia for 30 mins and reperfusion for 120 mins. The data set is classed as functional, organism-based. In a few lines:
(§4)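 Same rat diet, dosing and ischemia/reperfusion protocol. LV homogenized in 50 mM Tris-HCl pH 8.2 with 1 mM DTPA and centrifuged at 20,000 x g for 20 min. Supernatant mixed with 0.2 mM pyrogallol, autoxidation followed at 420 nm for 3 min. Activity given as % pyrogallol autoxidation relative to sham; 1 U inhibits the rate by 50%.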

Data set [19] concerns Rattus norvegicus. In words: Inhibition of ischemia/reperfusion-induced oxidative stress in ischemia/reperfusion-induced myocardial injury and high fat diet fed obese Wistar rat model assessed as increase in cardiac SOD activity at 20 mg/kg/day, ip administered for 4 weeks followed by excised heart exposed to global ischemia for 30 mins and reperfusion for 120 mins. The data set is classed as functional, organism-based. In a few lines:
as §4

Turning to `CCOC(=O)Cn1nc(Cc2ccccc2Cl)oc1=O`, the Stability result in data set [1] is reported as “Stable”. In addition, the outcome in data set [2] was inactive. Moreover, the result in [3], in [4], in data set [5], in data set [6], in data set [7] and in data set [8] was Active. Also, the result in data set [9], in data set [12] and in [13] was Active. For the same compound, the Activity entry is listed as “Non-Toxic” in data set [10], “Non-Toxic” in data set [11] and 64 mmHg in data set [14]. The inhibition result in [15], in data set [16], in data set [17], in data set [18] and in data set [19] was “Active” throughout.
